In ChEMBL document CHEMBL3351675, “Novel benzenesulfonylureas containing thiophenylpyrazoline moiety as potential antidiabetic and anticancer agents” (Bioorg Med Chem Lett, 2014):
Calls of active or inactive are those of the source. No cut-off for these calls is given here.

Legend:
[1] = Anticancer activity against human PC3 cells assessed as cell growth level at 10 uM after 48 hrs by sulforhodamine B assay; format: functional, PC-3
786-0 = assay: Anticancer activity against human 786-0 cells assessed as cell growth level at 10 uM after 48 hrs by sulforhodamine B assay; format: functional
SR = assay: Anticancer activity against human SR cells assessed as cell growth level at 10 uM after 48 hrs by sulforhodamine B assay; format: functional
[2] = Anticancer activity against human HCT116 cells assessed as cell growth level at 10 uM after 48 hrs by sulforhodamine B assay; format: functional, HCT-116
[3] = Anticancer activity against human SF295 cells assessed as cell growth level at 10 uM after 48 hrs by sulforhodamine B assay; format: functional, SF-295
HOP-62 = assay: Anticancer activity against human HOP62 cells assessed as cell growth level at 10 uM after 48 hrs by sulforhodamine B assay; format: functional
HT-29 = assay: Anticancer activity against human HT-29 cells assessed as cell growth level at 10 uM after 48 hrs by sulforhodamine B assay; format: functional
Rattus norvegicus [4] = assay: Antidiabetic activity in overnight fasted Wistar rat assessed as reduction in plasma glucose level at 30 mg/kg, po by oral glucose tolerance test; format: functional, organism-based; set-up: dose 30 mg/kg
Method in brief: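 Normal Wistar rats were given a glucose load by the oral glucose tolerance method, and plasma glucose rise was followed after oral test dosing. Glibenclamide was the reference drug. Data are mean ± SEM of six observations versus control, analysed by one-way ANOVA with Dunnett test (p < 0.05, p < 0.01).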

NCI-H522 = assay: Anticancer activity against human NCI-H522 cells assessed as cell growth level at 10 uM after 48 hrs by sulforhodamine B assay; format: functional
[5] = target: Peroxisome proliferator-activated receptor gamma (Mus musculus) (UniProt P37238); assay: Transactivation of PPARgamma (mouse) expressed in 3T3-L1 cells incubated for 24 hrs by luciferase reporter gene assay relative to rosiglitazone
U-251 = assay: Anticancer activity against human U251 cells assessed as cell growth level at 10 uM after 48 hrs by sulforhodamine B assay; format: functional
[6] = Anticancer activity against human NCI-ADR-RES cells assessed as cell growth level at 10 uM after 48 hrs by sulforhodamine B assay; format: functional
[7] = Anticancer activity against human HOP92 cells assessed as cell growth level at 10 uM after 48 hrs by sulforhodamine B assay; format: functional, HOP-92
SK-MEL-5 = assay: Anticancer activity against human SK-MEL-5 cells assessed as cell growth level at 10 uM after 48 hrs by sulforhodamine B assay; format: functional
MDA-MB-435 = assay: Anticancer activity against human MDA-MB-435 cells assessed as cell growth level at 10 uM after 48 hrs by sulforhodamine B assay; format: functional
CAKI-1 = assay: Anticancer activity against human CAKI-1 cells assessed as cell growth level at 10 uM after 48 hrs by sulforhodamine B assay; format: functional
[8] = Anticancer activity against human HCT15 cells assessed as cell growth level at 10 uM after 48 hrs by sulforhodamine B assay; format: functional, HCT-15
[9] = Anticancer activity against human UACC62 cells assessed as cell growth level at 10 uM after 48 hrs by sulforhodamine B assay; format: functional, UACC-62
IGROV-1 = assay: Anticancer activity against human IGROV1 cells assessed as cell growth level at 10 uM after 48 hrs by sulforhodamine B assay; format: functional
M14 = assay: Anticancer activity against human M14 cells assessed as cell growth level at 10 uM after 48 hrs by sulforhodamine B assay; format: functional
Malme-3M = assay: Anticancer activity against human MALME-3M cells assessed as cell growth level at 10 uM after 48 hrs by sulforhodamine B assay; format: functional
[10] = Anticancer activity against human LOXIMVI cells assessed as cell growth level at 10 uM after 48 hrs by sulforhodamine B assay; format: functional, LOX IMVI
[11] = Anticancer activity against human SKOV3 cells assessed as cell growth level at 10 uM after 48 hrs by sulforhodamine B assay; format: functional, SK-OV-3
[12] = Anticancer activity against human OVCAR3 cells assessed as cell growth level at 10 uM after 48 hrs by sulforhodamine B assay; format: functional, OVCAR-3
[13] = Anticancer activity against human UACC257 cells assessed as cell growth level at 10 uM after 48 hrs by sulforhodamine B assay; format: functional, UACC-257
[14] = Anticancer activity against human Hs 578T cells assessed as cell growth level at 10 uM after 48 hrs by sulforhodamine B assay; format: functional
[15] = Anticancer activity against human NCI60 cells assessed as cell growth level at 10 uM after 48 hrs by sulforhodamine B assay; format: functional
[16] = Anticancer activity against human OVCAR5 cells assessed as cell growth level at 10 uM after 48 hrs by sulforhodamine B assay; format: functional, OVCAR-5
[17] = Anticancer activity against human UO31 cells assessed as cell growth level at 10 uM after 48 hrs by sulforhodamine B assay; format: functional, UO-31
CCRF-CEM = assay: Anticancer activity against human CCRF-CEM cells assessed as cell growth level at 10 uM after 48 hrs by sulforhodamine B assay; format: functional
SNB-75 = assay: Anticancer activity against human SNB75 cells assessed as cell growth level at 10 uM after 48 hrs by sulforhodamine B assay; format: functional
KM12 = assay: Anticancer activity against human KM12 cells assessed as cell growth level at 10 uM after 48 hrs by sulforhodamine B assay; format: functional
A498 = assay: Anticancer activity against human A498 cells assessed as cell growth level at 10 uM after 48 hrs by sulforhodamine B assay; format: functional
SNB-19 = assay: Anticancer activity against human SNB19 cells assessed as cell growth level at 10 uM after 48 hrs by sulforhodamine B assay; format: functional
NCI-H226 = assay: Anticancer activity against human NCI-H226 cells assessed as cell growth level at 10 uM after 48 hrs by sulforhodamine B assay; format: functional
[18] = Anticancer activity against human BT549 cells assessed as cell growth level at 10 uM after 48 hrs by sulforhodamine B assay; format: functional, BT-549
SF-268 = assay: Anticancer activity against human SF268 cells assessed as cell growth level at 10 uM after 48 hrs by sulforhodamine B assay; format: functional
ACHN = assay: Anticancer activity against human ACHN cells assessed as cell growth level at 10 uM after 48 hrs by sulforhodamine B assay; format: functional
[19] = Anticancer activity against human RPMI8226 cells assessed as cell growth level at 10 uM after 48 hrs by sulforhodamine B assay; format: functional, RPMI-8226
MDA-MB-231 = assay: Anticancer activity against human MDA-MB-231 cells assessed as cell growth level at 10 uM after 48 hrs by sulforhodamine B assay; format: functional
[20] = Anticancer activity against human MOLT4 cells assessed as cell growth level at 10 uM after 48 hrs by sulforhodamine B assay; format: functional, MOLT-4
MCF7 = assay: Anticancer activity against human MCF7 cells assessed as cell growth level at 10 uM after 48 hrs by sulforhodamine B assay; format: functional
Rattus norvegicus [21] = assay: Effect on body weight in Wistar rat model of streptozotocin-induced diabetes at 30 mg/kg, po measured over 15 days; format: ADME, organism-based; set-up: dose 30 mg/kg, route oral; conditions: in vivo, 360 h
NCI-H23 = assay: Anticancer activity against human NCI-H23 cells assessed as cell growth level at 10 uM after 48 hrs by sulforhodamine B assay; format: functional

Sequence of Peroxisome proliferator-activated receptor gamma (Mus musculus) (P37238 whole entry, looked up): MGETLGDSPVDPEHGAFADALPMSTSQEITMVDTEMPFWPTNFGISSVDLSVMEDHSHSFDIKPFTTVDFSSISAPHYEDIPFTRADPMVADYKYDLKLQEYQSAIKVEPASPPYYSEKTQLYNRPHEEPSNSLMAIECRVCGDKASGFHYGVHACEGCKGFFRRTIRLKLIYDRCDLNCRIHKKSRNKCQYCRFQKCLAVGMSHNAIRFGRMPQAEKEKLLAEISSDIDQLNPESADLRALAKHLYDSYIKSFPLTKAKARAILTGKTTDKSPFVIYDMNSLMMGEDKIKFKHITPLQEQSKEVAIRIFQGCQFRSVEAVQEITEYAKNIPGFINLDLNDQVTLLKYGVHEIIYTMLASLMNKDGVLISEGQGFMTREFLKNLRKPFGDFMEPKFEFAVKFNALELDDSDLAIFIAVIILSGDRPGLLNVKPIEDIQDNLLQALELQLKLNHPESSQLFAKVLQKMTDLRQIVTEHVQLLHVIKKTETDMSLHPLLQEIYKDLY

COc1ccc(NC(=O)NS(=O)(=O)c2ccc(N3N=C(c4cccs4)CC3c3ccc(C)s3)cc2)cc1 (stereo not drawn)
Activity [1]: 96.33%
Activity (786-0): 100.87%
Activity (SR): 75.83%
Activity [2]: 98.77%
Activity [3]: 104.7%
Activity (HOP-62): 81.02%
Activity (HT-29): 119.52%
inhibition (Rattus norvegicus [4]): Active
Activity (NCI-H522): 87.33%
Activity [5]: inactive
Activity (U-251): 98.07%
Activity [6]: 103.44%
Activity [7]: 87.06%
Activity (SK-MEL-5): 48.27%
Activity (MDA-MB-435): 52.3%
Activity (CAKI-1): 94.74%
Activity [8]: 102.46%
Activity [9]: 31%
Activity (IGROV-1): 108.05%
Activity (M14): 52.12%
Activity (Malme-3M): 31.15%
Activity [10]: 96.81%
Activity [11]: 82.55%
Activity [12]: 106.38%
Activity [13]: 49.98%
Activity [14]: 97.52%
Activity [15]: 87.76%
Activity [16]: 113.48%
Activity [17]: 87.18%
Activity (CCRF-CEM): 88.12%
Activity (SNB-75): 99.87%
Activity (KM12): 98.51%
Activity (A498): 101.86%
Activity (SNB-19): 103.16%
Activity (NCI-H226): 110.15%
Activity [18]: 116.23%
Activity (SF-268): 97.85%
Activity (ACHN): 93.16%
Activity [19]: 95.29%
Activity (MDA-MB-231): 113.39%
Activity [20]: 94.7%
Activity (MCF7): 99.04%
Activity (Rattus norvegicus [21]): Non-toxic
Activity (NCI-H23): 97.55%

Cc1ccc(NC(=O)NS(=O)(=O)c2ccc(N3N=C(c4cccs4)CC3c3ccc(C)s3)cc2)cc1 (stereo not drawn)
Activity [1]: 86.34%
Activity (786-0): 103.79%
Activity (SR): 84.69%
Activity [2]: 85.12%
Activity [3]: 100.07%
Activity (HOP-62): 76.92%
Activity (HT-29): 127.85%
inhibition (Rattus norvegicus [4]): Active
Activity (NCI-H522): 91.51%
Activity [5]: inactive
Activity (U-251): 94.12%
Activity [6]: 102.87%
Activity [7]: 84.91%
Activity (SK-MEL-5): 47.78%
Activity (MDA-MB-435): 61.95%
Activity (CAKI-1): 95.78%
Activity [8]: 99.31%
Activity [9]: 40.91%
Activity (IGROV-1): 107.76%
Activity (M14): 58.39%
Activity (Malme-3M): 40.64%
Activity [10]: 99.74%
Activity [11]: 78.27%
Activity [12]: 98.17%
Activity [13]: 61.42%
Activity [14]: 96.05%
Activity [15]: 89.29%
Activity [16]: 114.78%
Activity [17]: 85.69%
Activity (CCRF-CEM): 87.89%
Activity (SNB-75): 93.74%
Activity (KM12): 97.36%
Activity (A498): 109%
Activity (SNB-19): 108.18%
Activity (NCI-H226): 110.48%
Activity [18]: 74.25%
Activity (SF-268): 95.62%
Activity (ACHN): 96.6%
Activity [19]: 83.37%
Activity (MDA-MB-231): 116.79%
Activity [20]: 94.41%
Activity (MCF7): 97.09%
Activity (Rattus norvegicus [21]): Non-toxic
Activity (NCI-H23): 98.53%
